In PubChem BioAssay:
This is one part of the list. Records with an inconclusive call do not appear. A number with no mark means an inactive call. Activity calls are given as the source filed them.

Assays:
[1] = target: Solute carrier family 12 member 5 (Homo sapiens) (UniProt Q9H2X9); assay: retest of KCC2 transport modulators without sodium – cell-based, HEK293 KCC2, thallium flux, secondary assay, confirmation (AID 1713); settings: FluoZin2 fluorescence, at 10 µM, active compounds read high
Method in brief: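 Evaluation: F/F0 slope over 10–20 s post-thallium, baseline-normalized / Material: KCC2-expressing HEK cells / Detection: FluoZin2 fluorescence, 480/540 nm, 1 Hz / Times: 48 min dye loading / Medium: Sodium-free N-methylglucamine chloride buffer / Compound: 10 µM single dose, 0.1% DMSO / Control set: bumetanide and DMSO controls / Probe or stimulus: thallium sulfate stimulus buffer at pH 7.3 / Repeats: duplicates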

[2] = PubChem AID 1714; settings: HEK293-KCC2 + bumetanide/ouabain, thallium flux FluoZin2; at 10 µM; active compounds read high;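 further: raw slope of fluorescence over initial fluorescence between 10 and 20 s after thallium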
Method in brief: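 Test system: HEK cells expressing the K-Cl cotransporter KCC2 | Compound: One dose, 10 µM, 0.1% DMSO | Replication: Duplicates | Evaluation: Normalized thallium flux slope | Detection: FluoZin2-AM (0.5 µM) fluorescence, 480 nm ex/540 nm em, 1 Hz kinetic imaging | Incubation: Overnight culture 37 °C, dye loading 48 min | Reagent: Thallium stimulus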

[3] = target: Solute carrier family 12 member 5 (Homo sapiens) (UniProt Q9H2X9); assay: retest of KCC2 transport modulation, ouabain-free – cell-based, HEK293 KCC2, thallium flux, FluoZin2, secondary assay 2, confirmation (AID 1715;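 active means thallium flux slope more than 3 SD above or below the plate's solvent-only control mean, mostly below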;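 further: raw slope with 0.1% DMSO as baseline and bumetanide as block control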); settings: HEK293-KCC2, thallium flux FluoZin2 fluorescence; at 10 µM; actives lie on both sides; F/F0 rise rate, 10–20 s post-thallium
[4] = compound effects on native HEK Tl+ uptake – HEK cells, counterscreen 1, counter-screen for KCC2 modulator project, confirmation (AID 1716;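 active means thallium flux rate significantly above the same plate's solvent-only control wells, beyond their mean plus 3 SD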); settings: HEK293 parental cells, thallium flux FluoZin2, ouabain; at 10 µM; baseline-ratio fluorescence slope, 10–20 s after thallium
[5] = target: Solute carrier family 12 member 5 (Homo sapiens) (UniProt Q9H2X9); assay: modulation of KCC2 thallium flux in HEK cells – cell-based, ouabain, retest, confirmation (AID 1717;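 active means thallium flux slope beyond 3 SD from same-plate DMSO control mean in most replicates, usually higher, sometimes lower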;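 further: slope of initial-normalized fluorescence between seconds 10 and 20 after thallium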); settings: HEK293-KCC2, thallium flux FluoZin2 fluorescence, at 10 µM, bidirectional: low = inhibitor, high = activator
[6] = native HEK Tl+ uptake effects, second counter-screen – HEK cells, counterscreen 2, counter-screen for KCC2 modulator project, confirmation (AID 1718;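 active means thallium flux slope above the same plate's solvent-control mean plus 3 SD in both duplicate wells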;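 further: run without ouabain in cells lacking the KCC2 cotransporter; slope of fluorescence scaled to its starting value between 10 and 20 s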); settings: HEK293 parental, thallium flux FluoZin-2 fluorescence slope; at 10 µM
Method in brief: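 Material: parental HEK cells. Medium: HBSS, 20 mM HEPES. Reagent: thallium sulfate stimulus, 12 mM in buffer, pH 7.3. Incubation: overnight cell culture at 37 °C, 48 min dye loading, compound before thallium. Signal: FluoZin-2 fluorescence kinetics. Read-out basis: thallium influx rate. Repeats: Per-replicate slope values.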

Chain of Solute carrier family 12 member 5 (Homo sapiens) (Q9H2X9 whole entry, looked up): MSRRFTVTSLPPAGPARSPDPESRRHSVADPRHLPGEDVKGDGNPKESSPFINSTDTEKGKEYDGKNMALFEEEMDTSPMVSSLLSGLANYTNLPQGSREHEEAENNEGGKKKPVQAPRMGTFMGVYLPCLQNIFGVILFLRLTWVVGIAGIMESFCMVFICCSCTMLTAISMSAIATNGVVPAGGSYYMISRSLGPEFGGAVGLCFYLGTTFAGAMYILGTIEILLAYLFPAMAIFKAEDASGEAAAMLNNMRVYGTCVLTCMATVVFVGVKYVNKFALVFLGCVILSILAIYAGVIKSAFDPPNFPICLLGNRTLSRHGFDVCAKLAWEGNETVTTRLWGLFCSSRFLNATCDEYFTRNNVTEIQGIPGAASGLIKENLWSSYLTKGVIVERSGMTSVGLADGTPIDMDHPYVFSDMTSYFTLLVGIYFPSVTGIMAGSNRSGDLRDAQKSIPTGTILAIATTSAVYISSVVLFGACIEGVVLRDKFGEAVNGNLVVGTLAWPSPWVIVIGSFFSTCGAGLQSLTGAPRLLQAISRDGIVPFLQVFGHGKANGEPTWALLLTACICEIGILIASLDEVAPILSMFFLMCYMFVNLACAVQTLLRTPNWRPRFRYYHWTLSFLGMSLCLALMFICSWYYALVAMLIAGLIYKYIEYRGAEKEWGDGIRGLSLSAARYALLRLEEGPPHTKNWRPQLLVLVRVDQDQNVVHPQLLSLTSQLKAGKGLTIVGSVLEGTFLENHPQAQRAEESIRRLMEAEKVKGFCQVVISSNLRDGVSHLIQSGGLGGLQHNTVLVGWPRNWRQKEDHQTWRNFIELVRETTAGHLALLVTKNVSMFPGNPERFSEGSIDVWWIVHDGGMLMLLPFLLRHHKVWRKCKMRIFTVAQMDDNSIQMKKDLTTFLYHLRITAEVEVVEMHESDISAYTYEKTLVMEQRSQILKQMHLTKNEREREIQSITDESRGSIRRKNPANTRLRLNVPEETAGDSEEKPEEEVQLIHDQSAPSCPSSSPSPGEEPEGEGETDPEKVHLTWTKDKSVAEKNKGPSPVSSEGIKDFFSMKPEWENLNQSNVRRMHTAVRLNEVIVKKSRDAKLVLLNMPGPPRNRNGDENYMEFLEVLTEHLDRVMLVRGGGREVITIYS

| Structure (SMILES) | normalised thallium flux (F/F0 slope) [1] | normalized thallium flux [2] | normalized thallium flux [3] | thallium flux rate (normalised fluorescence) [4] | raw Tl+ flux slope (below DMSO = inhibition, above = activation) [5] | thallium flux slope [6] |
| --- | --- | --- | --- | --- | --- | --- |
| Cc1ccccc1-c1n[nH]c(=S)n1/N=C/c1ccc(-c2ccccc2Br)o1 | 0.0093 | 0.016 (active) | 0.0304 | 0.00991 (active) | – | – |
| O=C(NNc1ccccc1Cl)C(O)(c1cccc(C(F)(F)F)c1)c1cccc(C(F)(F)F)c1 | 0.0066 | 0.018 (active) | 0.035 | 0.0219 (active) | 0.0285 (active) | 0.018 (active) |
| CC(=O)NNc1cc(=O)c2c(=O)n(C)c(=O)n(C)c2[nH]1 | 0.0167 | 0.00524 | 0.0281 | 0.00797 | 0.0159 | 0.0112 |
| CCOc1ccccc1C1CC(c2ccc(Cl)cc2)Nc2nc(N)nn21 (centres undefined) | 0.0061 | 0.00475 | 0.0277 | 0.00745 | 0.0177 | 0.00975 |
| COc1ccc(CNC(=O)CCn2cccc2)cc1 | 0.0171 | 0.00443 | 0.0307 | 0.00777 | 0.0168 | 0.0101 |
| Cc1ccccc1N/N=C/c1ccc(N2CCOCC2)cc1 | 0.0119 (active) | 0.00874 (active) | 0.0362 | 0.00826 | 0.0234 | – |
| Cc1ccc(/C=N/NC(=S)NC2CCCCC2)o1 | 0.0109 | 0.0268 (active) | 0.0327 | 0.0111 (active) | 0.0502 (active) | – |
| CC(C)C1Nc2c(C(=O)O)cccc2C(Nc2ccccc2C(=O)O)C1(C)C (centres undefined) | 0.00578 | 0.00489 | 0.0236 (active) | 0.00619 (active) | 0.0131 (active) | – |
| CCCCn1c(=S)[nH]c2ccccc2c1=O | 0.05 (active) | 0.179 (active) | 0.0834 (active) | 0.114 (active) | 0.145 (active) | 0.0577 (active) |
| COc1ccc(NC(=O)COC(=O)c2ccc(NS(=O)(=O)/C=C/c3ccccc3)cc2)cc1 | 0.00992 | 0.00679 | 0.0304 | 0.00722 | 0.0244 | – |
| CCc1ccc2nc3sc(C(=O)Nc4nnc(CC)s4)c(N)c3cc2c1 | 0.00632 | 0.000813 (active) | 0.0241 (active) | 0.00534 (active) | 0.0132 (active) | – |
| Cc1ccc(/C=N/NC(=S)Nc2cccc(S(=O)(=O)N(C)C)c2)o1 | 0.00805 | 0.0101 (active) | 0.028 | 0.0106 (active) | – | – |
| O=c1[nH]c2ccccc2s1 | 0.00622 | 0.00492 | 0.0299 | 0.00725 | 0.0175 | 0.00982 |
| NS(=O)(=O)c1ccc(NC(=S)NC(=O)c2cccnc2)cc1 | 0.00722 | 0.00594 (active) | 0.0316 | 0.00846 | 0.019 | 0.0122 |
| Cc1nc(SCc2ccc(F)cc2)c([N+](=O)[O-])[nH]1 | 0.00918 | 0.00631 | 0.0237 (active) | 0.00609 | 0.0255 (active) | 0.00995 |
| CCCn1c(=S)[nH]c2ccc(C(F)(F)F)cc21 | 0.00727 | 0.0987 (active) | 0.0617 (active) | 0.0842 (active) | 0.0775 (active) | 0.0576 (active) |
| CS(=O)(=O)c1sc(C(=O)NC(=S)Nc2ccc(OC(F)(F)F)cc2)c2c1C=CCC2 | 0.00979 | 0.0362 (active) | 0.0324 | 0.0134 (active) | 0.0498 (active) | – |
| Cc1ccc(N2C(=O)C(Cc3ccccc3)NC2=S)cc1 (centres undefined) | 0.00991 | 0.0247 (active) | 0.032 | 0.0128 (active) | 0.0236 | – |
| Cc1nnc(SC(C(=O)Nc2cc(Cl)cc(Cl)c2)c2ccccc2)[nH]c1=O (centres undefined) | 0.00885 | 0.00559 | 0.0302 | 0.00486 (active) | 0.0159 (active) | – |
| Cc1ccc(C2CC(=O)NC(SCC(=O)OCc3ccccc3)=C2C#N)o1 (centres undefined) | 0.0147 | 0.00407 | 0.0273 | 0.00691 | 0.0133 (active) | 0.00974 |
| N#Cc1nc(COc2ccc(-c3ccccc3)cc2)oc1NCc1cccnc1 | 0.00789 | 0.00445 | 0.029 | 0.00821 | 0.0173 | 0.01 |
| COc1ccc(-n2c(=S)[nH]c3sc4c(c3c2=O)CCc2ccccc2-4)cc1 | 0.0163 (active) | 0.0262 (active) | 0.0334 | 0.0162 (active) | 0.0311 (active) | – |
